Bioassay records from PubChem BioAssay.
TPT1 inhibitor: inhibitors of Candida albicans tRNA 2'-phosphotransferase TPT1 | recombinant caTPT1, FP RNA substrate dephosphorylation | inhibition, % at 5 µM | hit rate 0.81% among 300,000 | AID 1962;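 active means inhibition above the mean of all tested compounds plus 3 SD, set per screening campaign, cut at about 24% in these data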
procasp3 activ: procaspase-3 (human) activation | P42574 | hit rate 0.11% among 330,000 | recombinant procaspase-3 D3A, Ac-DEVD-pNA absorbance 405 nm | activation, % at 8.5 µM;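 active means activation above the mean of all tested compounds plus 3 SD, cut at about 21% in these data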
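Technique: 405 nm absorbance of p-nitroaniline, reads at 0 and 120 min; Test system: Procaspase-3 D3A mutant; Incubation: 1 h enzyme-compound preincubation, then 2 h substrate reaction, 25 °C; Repeats: singlicate, each compound tested once; Benchmarks: low control DMSO wells, high control DMSO plus 5 µM PC-3 D3A.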
IDE act: IDE (human) activation, cell-based. HEK cells, FAbeta-B cleavage, fluorescence polarization; 0% vehicle, 100% cell-free pure enzyme wells. hit rate 0.073% among 340,000. AID 493087. activation, % at 5.96 µM;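 active means activation above the mean of all tested compounds plus 3 SD, set per screening campaign, cut at about 17% in these data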
IDE cell inh: inhibitors of human insulin-degrading enzyme in cells; P14735; inhibition, % at 5.59 µM; HEK cells, FAbetaB cleavage, fluorescence polarization; hit rate 0.41% among 320,000;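 active means percent inhibition above the average of all tested compounds plus 3 SD, set per screening campaign, cut at about 16% in these data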;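 further: IDE supplied by intact live HEK cells; FP after avidin binding of uncleaved biotin substrate so inhibition keeps polarization high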
procasp7 counter: counter-screen: procaspase-7 (human) activation; hit rate 0.093% among 330,000; recombinant procaspase-7, Ac-DEVD-pNA absorbance 405 nm; D23A/D198A/D206A triple mutant, cannot self-cleave; scale: DMSO 0, 5 µM enzyme 100; activation, % at 8.5 µM;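 active means percent activation above the screen-wide mean plus 3 SD, cut at about 25% in these data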
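System: Uncleavable procaspase-7 mutant enzyme; Amount: 2 µM procaspase-7 mutant as dispensed; Schedule: 1 h compound preincubation, 2 h substrate cleavage, 25 °C; Measured by: 405 nm absorbance of p-nitroaniline; Evaluation: percent activation from buffer-corrected 0–120 min absorbance change; Control set: low DMSO alone, high DMSO plus 5 µM PC-7.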
Numbers stand for hits; . = inactive; / = no result given. Only some compounds are listed: those with a hit (about 1.2% of all), similar ones and a draw of the others.

SMILES	TPT1 inhibitor	procasp3 activ	IDE act	IDE cell inh	procasp7 counter
COc1ccc(NC(=O)C2CCN(S(=O)(=O)c3ccc4c(c3)CC(C)N4C(C)=O)CC2)cc1OC (stereo not drawn)	.	.	77	.	.
Cc1ccc(C)n1-c1cccc(C(=O)O)c1	51	.	/	.	.
COc1cc(/C=C2\SC(=S)N(NS(=O)(=O)c3ccc(C)cc3)C2=O)cc(OC)c1OC	.	.	.	.	.
Cc1noc(NC(=O)c2cccc(Cl)c2Cl)c1C#N	.	.	.	.	.
Cc1ccc(NC(=O)CCC(=O)N2CCC(C)CC2)c([N+](=O)[O-])c1	.	.	.	.	.
Cc1ccsc1C1C=C(c2cccc(Br)c2)Nc2ncnn21 (stereo not drawn)	.	.	.	25	.
CCOC(=O)c1c(CSC(=N)N)n(-c2ccc(C)cc2)c2cc(Br)c(OC(C)=O)cc12	.	.	18	.	.
C[n+]1c2cc(N)ccc2cc2ccc(N)cc21	/	/	39	/	/
O=[N+]([O-])c1cccc(Cl)c1NCCNc1ncc(C(F)(F)F)cc1Cl	.	.	73	.	.
CCN1CCN(c2cc(C)c3cc(NC(=S)N4CCN(c5ccccc5)CC4)ccc3n2)CC1	.	.	20	.	.
CCCn1c2ccccc2c2cnn(CC(=O)NCCCN3C(C)CCCC3C)c(=O)c21 (stereo not drawn)	.	.	.	.	.
CCC1CCCCN1S(=O)(=O)c1ccc(S(=O)(=O)N2CCN(S(=O)(=O)CC)CC2)cc1 (stereo not drawn)	.	.	18	.	.
OCCNc1cc(Cl)ncn1	.	.	.	.	.
O=C1c2ccccc2C(Nc2ccc3nc(-c4cccnc4)[nH]c3c2)N1Cc1ccco1 (stereo not drawn)	.	.	18	.	.
CCN1C(=O)CS/C1=N\S(=O)(=O)c1ccccc1	.	.	.	.	.
CC(=O)OCCn1c2nc(=O)[nH]c(=O)c-2nc2cc(C)c(C)cc21	/	/	75	/	/
Fc1ccc(-c2nc3c(-c4ccccc4)cnn3cc2CCN2CCOCC2)cc1	.	.	.	.	.
Cc1ccc(C(C)C)c(OCC(O)CN2CCc3ccccc3C2)c1 (stereo not drawn)	.	.	.	.	.
O=c1c2c(-c3ccccc3)csc2nc2c3ccccc3c(NCCN3CCOCC3)nn12	/	/	18	/	/
CCC1=[N+](CC(=O)c2ccc(C)cc2)CCn2c(C)ccc21	.	.	.	.	.
Brc1ccc(-c2csc(N3CCC(c4ccccc4)C3)n2)cc1 (stereo not drawn)	.	34	.	.	.
O=C(NS(=O)(=O)Nc1ccccc1)C1=C(N2CCCC2)COC1=O	/	.	34	.	.
C=CCc1cccc(/C=N/n2cnnc2)c1O	.	.	.	.	.
Cc1ccc(C2(C(=O)N3CCC(n4nc(-c5ccccc5)oc4=O)CC3)CC2)cc1	.	.	.	.	.
Cc1cc(N)c2cc(NC(=O)/C=C/c3ccccc3Cl)ccc2n1	.	.	28	.	.
SMILES	TPT1 inhibitor	procasp3 activ	IDE act	IDE cell inh	procasp7 counter
Cc1ccc(CN2C(=O)/C(=C\c3ccc(C(=O)NCc4cccnc4)cc3)Oc3ccccc32)cc1	.	27	/	.	.
O=C(CNC(=O)c1ccc(Br)cc1)NCC(=O)OCC(=O)c1ccc([N+](=O)[O-])cc1	.	.	.	17	.
CCOC(=O)c1cc(N)cc([N+](=O)[O-])c1	.	.	.	.	.
Clc1ccc(C2Nc3ccccc3-n3cccc32)cc1 (stereo not drawn)	.	.	.	.	28
Cc1nc(S/C(=C/c2ccc(OCc3ccc(C(=O)O)cc3)cc2)C(=O)O)n[nH]1	.	.	.	.	.
COc1ccccc1N1CCN(/N=C/C=C/c2ccccc2[N+](=O)[O-])CC1	.	.	.	.	.
CCC1CCCCN1S(=O)(=O)c1ccc([N+](=O)[O-])cc1 (stereo not drawn)	.	.	.	.	.
COc1ccc(C(=O)/C=C/c2ccsc2)cc1CSCC(=O)O	.	.	.	.	.
O=C(N/N=C/c1ccccc1)c1ccc2c(c1)OCO2	.	.	.	.	.
O=C1/C(=C/c2ccc(N3CCOCC3)o2)SC(=Nc2ccccc2)N1CCc1c[nH]c2ccccc12	148	.	.	.	.
Cc1ccc(C)c(N2CCN(C(=S)Nc3ccc4nc(N5CCN(C)CC5)cc(C)c4c3)CC2)c1	.	.	22	.	.
Cc1ncc(CO)c(/C=N/NC(=O)c2cc3c(s2)CCCC3)c1O	.	31	.	.	26
O=C(COC(=O)Cc1ccccc1F)Nc1cccc(S(=O)(=O)NC2=NCCCCC2)c1	.	.	.	.	.
Cc1cccc(CS(=O)(=O)c2nnc([C@H](Cc3ccccc3)NC(=O)OC(C)(C)C)o2)c1	67	.	.	.	.
O=C(O)CCCC[C@@H]1SC[C@@H]2NC(=O)N[C@@H]21	.	.	64	.	.
Cc1onc(-c2ccccc2)c1C(=O)OCC(=O)Nc1ccc2c(c1)OCO2	.	.	.	.	.
O=C1c2cccc3c(O)ccc(c23)C(=O)N1Cc1ccco1	/	/	30	/	/
COc1cc(NC(=O)C2CCN(S(=O)(=O)c3ccc4c(c3)CC(C)N4C(C)=O)CC2)cc(OC)c1OC (stereo not drawn)	.	.	.	.	.
O=C(O)C(=O)/C(=C\c1ccccc1)c1ccc2ccccc2n1	30	.	.	.	.
Cc1nn(-c2ccccc2)c(C)c1/C=C1\C(=O)N(C)C(=S)N1C	.	.	.	.	.
O=C1c2cccc3c(O)ccc(c23)C(=O)N1c1ccc(Cl)cc1	.	.	52	.	.
CC(C)(C)C1=CC(O)(c2ccccc2)C=C(C(C)(C)C)C1=O	.	.	.	.	.
CCOc1ccc(CCNC(=O)c2ccc(S(=O)(=O)N3CCCC3)cc2)cc1OCC	.	.	.	.	.
COc1ccccc1CN1CC(C(=O)N2CCC(C(=O)c3ccccc3)CC2)CCC1=O (stereo not drawn)	.	.	.	.	.
COCCn1c(SCC(=O)c2c[nH]c3ccccc23)nnc1-c1ccncc1	.	.	.	.	.
SMILES	TPT1 inhibitor	procasp3 activ	IDE act	IDE cell inh	procasp7 counter
Nc1c(C(=O)CSc2nc3ccccc3o2)c(=O)[nH]c(=O)n1C1CC1	/	.	27	.	.
Cc1noc(C)c1C(=O)NC(C)C12CC3CC(CC(C3)C1)C2 (stereo not drawn)	.	.	.	.	.
Cc1cc(C=O)c(C)n1-c1cccc(C(=O)O)c1	.	.	.	.	.
COc1ccc(CNc2nc3ccccc3n2CCN2CCOCC2)cc1	.	.	18	.	.
O=C(N/N=C/c1ccc(-c2cccc(C(F)(F)F)c2)o1)c1ccccc1O	.	.	.	.	.
COc1ccc(NC(=O)c2ccc(-c3ccccc3)cc2)cc1NS(=O)(=O)c1ccc(F)cc1	.	.	.	21	.
